Laboratory results from ChEMBL document CHEMBL4270649 (Eur J Med Chem, 2018).
pIC50: −log10 of the molar value. The source made the active and inactive calls. No cut-off for these calls is given here.

Assays:
[1] = target: T1, Dual specificity tyrosine-phosphorylation-regulated kinase 1B (Homo sapiens, UniProt Q9Y463); assay: Inhibition of full length recombinant human GST-tagged DYRK1B expressed in baculovirus expression system using KKISGRLSPIMTEQ-NH2 as substrate after 15 mins in presence of 15 uM [gamma32P]ATP by phosphor imaging analysis
[2] = target: T1, Dual specificity tyrosine-phosphorylation-regulated kinase 1B; conditions: 0.25 h, read-out: INH
[3] = Cytotoxicity against human HeLa cells assessed as cell viability at 10 uM after 3 days by XTT assay relative to control; assay type: cell-based; conditions: read-out: Activity
[4] = Cytotoxicity against human HeLa cells assessed as cell viability at 3 uM after 3 days by XTT assay relative to control; assay type: cell-based; conditions: read-out: Activity
[5] = Cytotoxicity against human HeLa cells assessed as cell viability at 1 uM after 3 days by XTT assay relative to control; assay type: cell-based; conditions: read-out: Activity
[6] = target: SRSF protein kinase 1 (Homo sapiens) (UniProt Q96SB4); assay: Inhibition of full length human His-tagged SRPK1 expressed in baculovirus expression system at 1.25 uM in presence of 100 uM ATP relative to control
[7] = target: T2, Dual specificity tyrosine-phosphorylation-regulated kinase 1A (Homo sapiens, UniProt Q13627); assay: Inhibition of DYRK1A in human HeLa cells harboring GFP-SF3b1-NT assessed as reduction in SF3b1 phosphorylation at T343 residue after 18 hrs by Western blot analysis; assay type: cell-based
[8] = target: Dual specificity protein kinase CLK1 (Homo sapiens, UniProt P49759); assay: Inhibition of recombinant human GST-tagged CLK1 (129 to 484 residues) expressed in Escherichia coli using GRSRSRSRSRSRSRSR as substrate after 15 mins in presence of 15 uM [gamma32P]ATP by phosphor imaging analysis
[9] = target: T3, Serine/threonine-protein kinase haspin (Homo sapiens, UniProt Q8TF76); assay: Inhibition of human GST-tagged haspin expressed in baculovirus expression system at 1.25 uM in presence of 100 uM ATP relative to control
T3 sequence (Q8TF76 whole entry): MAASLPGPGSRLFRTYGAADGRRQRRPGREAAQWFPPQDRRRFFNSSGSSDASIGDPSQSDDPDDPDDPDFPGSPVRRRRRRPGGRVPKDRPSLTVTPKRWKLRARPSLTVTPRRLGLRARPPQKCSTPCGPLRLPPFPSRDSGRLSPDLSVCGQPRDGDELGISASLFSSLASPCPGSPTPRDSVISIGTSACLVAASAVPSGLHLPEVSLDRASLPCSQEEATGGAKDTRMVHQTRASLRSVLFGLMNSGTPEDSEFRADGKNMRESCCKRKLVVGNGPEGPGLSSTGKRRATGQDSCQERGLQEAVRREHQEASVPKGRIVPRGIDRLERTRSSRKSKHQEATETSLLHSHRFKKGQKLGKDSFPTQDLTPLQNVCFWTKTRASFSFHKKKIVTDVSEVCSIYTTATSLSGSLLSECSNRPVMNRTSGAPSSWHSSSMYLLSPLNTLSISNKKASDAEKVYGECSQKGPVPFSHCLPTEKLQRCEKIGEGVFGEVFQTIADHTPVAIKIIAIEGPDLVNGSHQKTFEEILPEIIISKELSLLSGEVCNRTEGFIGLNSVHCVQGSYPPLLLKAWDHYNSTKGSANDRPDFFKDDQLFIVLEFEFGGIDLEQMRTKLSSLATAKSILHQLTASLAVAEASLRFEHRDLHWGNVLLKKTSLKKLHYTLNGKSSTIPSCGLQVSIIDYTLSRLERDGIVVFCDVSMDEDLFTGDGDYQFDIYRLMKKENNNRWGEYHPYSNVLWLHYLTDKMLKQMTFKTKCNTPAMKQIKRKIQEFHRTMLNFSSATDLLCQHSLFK

[10] = Half life in human liver S9 fraction at 0.3 uM in presence of NADP+/UDPGA by LC-MS/MS analysis; assay type: ADME, subcellular
Outline: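 Compound was incubated with human S9 fraction and samples were taken at defined time points. Remaining parent was quantified by LC-MS/MS: ESI triple quadrupole, RP C18 column, water/acetonitrile with 0.1% TFA, 5–100% B over 7 min at 400 µL/min. Half-life was calculated from the remaining-parent data.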

[11] = target: Dual specificity protein kinase CLK2 (Homo sapiens) (UniProt P49760); assay: Inhibition of human GST-tagged CLK2 expressed in baculovirus expression system at 1.25 uM in presence of 100 uM ATP relative to control
[12] = target: Homeodomain-interacting protein kinase 1 (Homo sapiens) (UniProt Q86Z02); assay: Inhibition of human GST-tagged HIPK1 expressed in baculovirus expression system at 1.25 uM in presence of 100 uM ATP relative to control
[13] = target: T4, Serine/threonine-protein kinase 17A (Homo sapiens) (UniProt Q9UEE5); assay: Inhibition of full length human GST-tagged STK17A expressed in baculovirus expression system at 1.25 uM in presence of 100 uM ATP relative to control
T4 sequence (whole entry): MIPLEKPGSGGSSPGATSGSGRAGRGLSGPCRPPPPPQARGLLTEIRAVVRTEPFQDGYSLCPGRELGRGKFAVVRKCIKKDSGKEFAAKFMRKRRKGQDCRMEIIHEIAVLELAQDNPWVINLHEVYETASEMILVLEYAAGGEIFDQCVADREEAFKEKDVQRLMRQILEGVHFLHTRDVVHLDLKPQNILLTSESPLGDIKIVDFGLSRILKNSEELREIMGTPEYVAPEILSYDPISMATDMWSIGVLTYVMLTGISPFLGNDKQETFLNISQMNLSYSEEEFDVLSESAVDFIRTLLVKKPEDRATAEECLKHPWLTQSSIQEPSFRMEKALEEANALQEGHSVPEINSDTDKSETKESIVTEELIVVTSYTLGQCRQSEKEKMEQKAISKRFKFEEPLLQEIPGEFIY

[14] = target: Serine/threonine-protein kinase pim-1 (Homo sapiens) (UniProt P11309); assay: Inhibition of full length human His-tagged PIM1 expressed in baculovirus expression system at 1.25 uM in presence of 100 uM ATP relative to control
[15] = target: T2, Dual specificity tyrosine-phosphorylation-regulated kinase 1A; assay: Inhibition of recombinant human N-terminal His6-tagged DYRK1A expressed in Escherichia coli BL21(DE3) at 1.25 uM using KKISGRLSPIMTEQ-NH2 as substrate after 15 mins in presence of 15 uM [gamma32P]ATP by phosphor imaging analysis relative to control
[16] = target: Myosin light chain kinase 2, skeletal/cardiac muscle (Homo sapiens) (UniProt Q9H1R3); assay: Inhibition of human full length GST-tagged MLCK2 expressed in baculovirus expression system at 1.25 uM in presence of 100 uM ATP relative to control
[17] = target: T2, Dual specificity tyrosine-phosphorylation-regulated kinase 1A; assay: Inhibition of recombinant human N-terminal His6-tagged DYRK1A expressed in Escherichia coli BL21(DE3) using KKISGRLSPIMTEQ-NH2 as substrate after 15 mins in presence of 15 uM [gamma32P]ATP by phosphor imaging analysis
[18] = target: T3, Serine/threonine-protein kinase haspin; assay: Inhibition of human GST-tagged haspin expressed in baculovirus expression system in presence of 100 uM ATP
[19] = target: BDNF/NT-3 growth factors receptor (Homo sapiens) (UniProt Q16620); assay: Inhibition of human His-tagged TRK-B expressed in baculovirus expression system at 1.25 uM in presence of 100 uM ATP relative to control
[20] = target: Cyclin-dependent kinase 5/CDK5 activator 1 (Homo sapiens) (UniProt Q00535+Q15078); assay: Inhibition of full length human GST/His-tagged CDK5/p25 expressed in baculovirus expression system at 1.25 uM in presence of 100 uM ATP by Z'-Lyte assay relative to control
[21] = target: Casein kinase I isoform delta (Homo sapiens) (UniProt P48730); assay: Inhibition of CK1delta (unknown origin) at 1.25 uM in presence of 100 uM ATP relative to control
Sequence of Casein kinase I isoform delta (Homo sapiens) (P48730 whole entry, looked up, canonical isoform): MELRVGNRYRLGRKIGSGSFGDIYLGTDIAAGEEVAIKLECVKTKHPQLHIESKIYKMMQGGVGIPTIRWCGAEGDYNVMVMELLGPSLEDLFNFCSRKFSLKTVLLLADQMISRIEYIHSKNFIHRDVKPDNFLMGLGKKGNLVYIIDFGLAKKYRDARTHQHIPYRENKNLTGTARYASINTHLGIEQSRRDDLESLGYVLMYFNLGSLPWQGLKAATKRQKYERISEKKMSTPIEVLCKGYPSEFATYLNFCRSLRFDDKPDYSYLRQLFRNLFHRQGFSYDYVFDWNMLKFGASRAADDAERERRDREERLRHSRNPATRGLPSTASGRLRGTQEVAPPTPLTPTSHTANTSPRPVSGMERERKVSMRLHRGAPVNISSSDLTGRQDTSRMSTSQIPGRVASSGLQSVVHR

T1 sequence (Q9Y463 whole entry): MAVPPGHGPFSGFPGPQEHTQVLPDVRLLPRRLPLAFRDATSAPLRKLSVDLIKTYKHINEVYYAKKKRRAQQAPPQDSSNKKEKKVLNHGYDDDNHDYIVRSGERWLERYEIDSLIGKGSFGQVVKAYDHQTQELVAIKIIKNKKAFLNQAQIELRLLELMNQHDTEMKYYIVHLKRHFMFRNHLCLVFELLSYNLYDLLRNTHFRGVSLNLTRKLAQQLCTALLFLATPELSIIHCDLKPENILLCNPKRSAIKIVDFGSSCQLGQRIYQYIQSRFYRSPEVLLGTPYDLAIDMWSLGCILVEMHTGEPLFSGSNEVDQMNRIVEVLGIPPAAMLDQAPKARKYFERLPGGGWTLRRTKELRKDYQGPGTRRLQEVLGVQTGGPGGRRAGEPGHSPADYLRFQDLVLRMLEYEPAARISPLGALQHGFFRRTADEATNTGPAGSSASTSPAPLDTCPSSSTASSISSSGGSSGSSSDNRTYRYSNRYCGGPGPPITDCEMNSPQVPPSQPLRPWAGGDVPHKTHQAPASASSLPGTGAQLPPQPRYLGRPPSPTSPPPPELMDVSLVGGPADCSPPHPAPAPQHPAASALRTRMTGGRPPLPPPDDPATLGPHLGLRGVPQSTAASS
Sequence of BDNF/NT-3 growth factors receptor (Homo sapiens) (Q16620 32-822 limits assumed): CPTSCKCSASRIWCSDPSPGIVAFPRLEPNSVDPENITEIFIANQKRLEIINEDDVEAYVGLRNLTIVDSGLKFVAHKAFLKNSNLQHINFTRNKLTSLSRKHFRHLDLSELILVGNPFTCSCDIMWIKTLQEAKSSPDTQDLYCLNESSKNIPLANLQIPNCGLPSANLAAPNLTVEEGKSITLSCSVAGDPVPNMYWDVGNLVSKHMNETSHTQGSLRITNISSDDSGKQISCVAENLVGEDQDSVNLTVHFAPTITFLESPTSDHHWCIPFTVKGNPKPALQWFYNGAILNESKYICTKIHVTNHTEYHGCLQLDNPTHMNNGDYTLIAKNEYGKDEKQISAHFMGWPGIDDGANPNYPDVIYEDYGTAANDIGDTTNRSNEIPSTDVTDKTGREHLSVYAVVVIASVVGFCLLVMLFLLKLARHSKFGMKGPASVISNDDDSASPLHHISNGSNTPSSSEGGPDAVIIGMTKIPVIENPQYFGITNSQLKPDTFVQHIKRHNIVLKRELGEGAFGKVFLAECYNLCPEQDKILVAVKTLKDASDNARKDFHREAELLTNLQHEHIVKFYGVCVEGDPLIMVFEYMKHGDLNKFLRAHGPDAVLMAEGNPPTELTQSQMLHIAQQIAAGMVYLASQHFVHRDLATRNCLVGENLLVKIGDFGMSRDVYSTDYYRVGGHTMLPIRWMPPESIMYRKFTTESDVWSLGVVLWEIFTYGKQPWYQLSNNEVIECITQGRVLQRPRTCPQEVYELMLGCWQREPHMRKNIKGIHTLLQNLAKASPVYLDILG
Sequence of Dual specificity protein kinase CLK2 (Homo sapiens) (P49760 whole entry, looked up): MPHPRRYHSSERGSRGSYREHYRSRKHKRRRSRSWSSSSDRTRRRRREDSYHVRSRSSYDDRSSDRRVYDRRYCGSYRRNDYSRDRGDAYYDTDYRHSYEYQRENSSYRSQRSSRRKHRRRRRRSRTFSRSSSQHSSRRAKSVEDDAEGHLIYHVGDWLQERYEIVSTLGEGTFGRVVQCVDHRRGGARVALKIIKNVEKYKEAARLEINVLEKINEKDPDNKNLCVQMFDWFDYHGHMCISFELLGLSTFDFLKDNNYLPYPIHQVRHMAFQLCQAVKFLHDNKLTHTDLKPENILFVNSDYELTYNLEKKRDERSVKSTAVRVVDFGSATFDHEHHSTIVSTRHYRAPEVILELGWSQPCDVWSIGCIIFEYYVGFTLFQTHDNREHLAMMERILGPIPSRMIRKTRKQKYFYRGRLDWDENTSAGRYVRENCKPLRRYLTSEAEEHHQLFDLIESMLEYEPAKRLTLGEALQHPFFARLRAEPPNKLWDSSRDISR
Sequence of Myosin light chain kinase 2, skeletal/cardiac muscle (Homo sapiens) (Q9H1R3 whole entry): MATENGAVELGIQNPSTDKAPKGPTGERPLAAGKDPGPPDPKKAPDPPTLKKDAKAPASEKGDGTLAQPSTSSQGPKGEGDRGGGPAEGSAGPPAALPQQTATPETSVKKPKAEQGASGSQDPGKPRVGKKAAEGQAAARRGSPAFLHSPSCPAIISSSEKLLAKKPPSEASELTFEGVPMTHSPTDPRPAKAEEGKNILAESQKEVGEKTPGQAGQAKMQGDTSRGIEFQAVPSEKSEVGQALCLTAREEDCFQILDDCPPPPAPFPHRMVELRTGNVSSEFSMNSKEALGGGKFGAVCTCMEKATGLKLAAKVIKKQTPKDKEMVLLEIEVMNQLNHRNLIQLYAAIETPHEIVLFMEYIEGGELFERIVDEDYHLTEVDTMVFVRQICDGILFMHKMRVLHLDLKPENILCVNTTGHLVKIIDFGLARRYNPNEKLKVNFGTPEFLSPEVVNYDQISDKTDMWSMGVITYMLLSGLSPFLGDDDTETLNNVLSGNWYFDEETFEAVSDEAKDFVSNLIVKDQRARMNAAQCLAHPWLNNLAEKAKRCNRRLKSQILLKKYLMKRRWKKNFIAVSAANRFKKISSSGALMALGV
Sequence of SRSF protein kinase 1 (Homo sapiens) (Q96SB4 whole entry): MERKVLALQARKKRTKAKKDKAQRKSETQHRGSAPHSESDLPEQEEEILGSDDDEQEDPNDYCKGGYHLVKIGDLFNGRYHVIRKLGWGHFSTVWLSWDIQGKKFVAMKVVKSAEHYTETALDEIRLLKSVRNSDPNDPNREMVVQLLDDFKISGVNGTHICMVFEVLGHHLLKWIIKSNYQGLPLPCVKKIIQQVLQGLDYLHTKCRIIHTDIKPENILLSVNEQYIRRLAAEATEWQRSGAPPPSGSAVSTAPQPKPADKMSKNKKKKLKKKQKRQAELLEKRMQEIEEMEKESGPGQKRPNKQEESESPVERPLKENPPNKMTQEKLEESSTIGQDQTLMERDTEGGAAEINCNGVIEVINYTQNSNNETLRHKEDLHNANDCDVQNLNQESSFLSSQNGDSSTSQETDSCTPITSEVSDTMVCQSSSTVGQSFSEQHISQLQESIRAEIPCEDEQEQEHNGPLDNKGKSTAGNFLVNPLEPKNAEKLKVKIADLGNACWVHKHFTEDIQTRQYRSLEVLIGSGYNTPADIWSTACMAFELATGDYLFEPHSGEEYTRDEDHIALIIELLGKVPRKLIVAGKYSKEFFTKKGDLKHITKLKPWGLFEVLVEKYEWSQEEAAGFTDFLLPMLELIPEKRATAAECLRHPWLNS
Sequence of Cyclin-dependent kinase 5/CDK5 activator 1 (Homo sapiens) (Q00535 whole entry, canonical isoform): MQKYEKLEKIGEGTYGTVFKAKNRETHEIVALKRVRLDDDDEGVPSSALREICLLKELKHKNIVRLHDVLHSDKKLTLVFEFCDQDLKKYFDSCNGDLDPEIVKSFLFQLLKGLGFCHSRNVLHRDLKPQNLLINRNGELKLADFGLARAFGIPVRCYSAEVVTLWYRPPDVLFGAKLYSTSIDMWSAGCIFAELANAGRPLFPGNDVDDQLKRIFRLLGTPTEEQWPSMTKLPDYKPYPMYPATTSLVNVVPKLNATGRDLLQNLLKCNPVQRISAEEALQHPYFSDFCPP
Sequence of Cyclin-dependent kinase 5/CDK5 activator 1 (Homo sapiens) (Q15078 99-307 partner limits assumed): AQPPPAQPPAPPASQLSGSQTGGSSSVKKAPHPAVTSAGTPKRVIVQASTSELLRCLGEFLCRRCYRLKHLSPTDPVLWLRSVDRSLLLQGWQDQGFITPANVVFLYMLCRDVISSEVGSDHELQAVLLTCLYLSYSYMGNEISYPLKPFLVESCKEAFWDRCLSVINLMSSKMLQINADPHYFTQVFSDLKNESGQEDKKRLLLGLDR
Sequence of Serine/threonine-protein kinase pim-1 (Homo sapiens) (P11309 whole entry, looked up): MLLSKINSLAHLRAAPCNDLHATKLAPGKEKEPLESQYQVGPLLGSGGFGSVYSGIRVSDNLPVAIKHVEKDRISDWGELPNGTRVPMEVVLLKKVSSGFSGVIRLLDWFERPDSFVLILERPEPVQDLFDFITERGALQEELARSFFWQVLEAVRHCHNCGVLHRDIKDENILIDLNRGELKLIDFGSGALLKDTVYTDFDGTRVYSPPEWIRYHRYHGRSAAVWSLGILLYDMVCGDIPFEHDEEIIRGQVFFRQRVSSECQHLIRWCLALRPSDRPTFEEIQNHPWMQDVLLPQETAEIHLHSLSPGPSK
Sequence of Dual specificity protein kinase CLK1 (P49759 whole entry, the tested form may be a part): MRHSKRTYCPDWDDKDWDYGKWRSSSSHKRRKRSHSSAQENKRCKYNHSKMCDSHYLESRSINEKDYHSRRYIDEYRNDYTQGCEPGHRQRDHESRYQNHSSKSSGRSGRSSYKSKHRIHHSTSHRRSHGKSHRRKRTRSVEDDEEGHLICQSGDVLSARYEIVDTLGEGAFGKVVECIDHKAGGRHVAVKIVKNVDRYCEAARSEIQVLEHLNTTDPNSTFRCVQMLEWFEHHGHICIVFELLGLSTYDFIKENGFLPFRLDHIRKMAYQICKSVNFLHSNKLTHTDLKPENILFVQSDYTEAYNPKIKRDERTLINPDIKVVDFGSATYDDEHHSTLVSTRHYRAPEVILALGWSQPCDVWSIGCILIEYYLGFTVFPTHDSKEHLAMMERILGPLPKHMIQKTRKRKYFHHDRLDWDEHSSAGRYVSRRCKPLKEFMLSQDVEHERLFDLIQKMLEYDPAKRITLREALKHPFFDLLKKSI

Row | SMILES | pIC50 [1] | inhibition at 0.25 µM [2] [%] | other results
1 | O=C(Nc1cncc(-c2cc(-c3cccnc3)cs2)c1)C1CCNC1 (stereo not given) | 6.88 | 62.7 | –
2 | CCCn1cc(-c2csc(-c3cncc(NC(=O)C4CC4)c3)c2)cn1 | 7.01 | 65.7 | –
3 | CC(=O)Nc1cncc(-c2cc(-c3cccnc3)cs2)c1 | – | 40.3 | viability at 72 h, 10 µM [3]: 83%; viability at 72 h, 3 µM [4]: 95%; viability at 72 h, 1 µM [5]: 98%
4 | O=C(Nc1cncc(-c2cc(-c3cccnc3)cs2)c1)C1CC1 | 7.14 | 40 | inhibition [6]: 2%; pIC50 [7]: 7.37; inhibition [7]: Dose-dependent effect; viability at 72 h, 10 µM [3]: 98%; pIC50 [8]: 6.57; inhibition at 1.25 µM [9]: 72%; half-life at 0.3 µM [10]: 2.4 h; viability at 72 h, 3 µM [4]: 102%; inhibition [11]: 21%; inhibition [12]: 1%; inhibition [13]: 51.3%; viability at 72 h, 1 µM [5]: 99%; inhibition [14]: inactive; inhibition [15]: 89%; inhibition [16]: 12.1%; pIC50 [17]: 8.49; pIC50 [18]: 7.12; inhibition [19]: 8%; inhibition [20]: 1%; inhibition [21]: 4%
5 | CS(=O)(=O)Nc1cncc(-c2cc(-c3cccnc3)cs2)c1 | – | 23.5 | –
6 | Cn1cc(-c2csc(-c3cncc(NC(=O)C4CC4)c3)c2)cn1 | 7.17 | 78.6 | –
7 | CCC(=O)Nc1cncc(-c2cc(-c3cccnc3)cs2)c1 | – | 49.3 | –
8 | CN[C@@H]1C[C@H]2O[C@@](C)([C@@H]1OC)n1c3ccccc3c3c4c(c5c6ccccc6n2c5c31)C(=O)NC4 [STAUROSPORINE] | – | – | viability at 72 h, 1 µM [5]: 33%
9 | CCn1cc(-c2csc(-c3cncc(NC(=O)C4CC4)c3)c2)cn1 | – | 57 | –
10 | CN(C(=O)C1CC1)c1cncc(-c2cc(-c3cccnc3)cs2)c1 | – | 0.9 | –
11 | CCN(C(=O)C1CC1)c1cncc(-c2cc(-c3cccnc3)cs2)c1 | – | 14.6 | –
12 | O=C(CN1CCOCC1)Nc1cncc(-c2cc(-c3cccnc3)cs2)c1 | – | 13.9 | –
13 | O=C(Cc1nnn[nH]1)Nc1cncc(-c2cc(-c3cccnc3)cs2)c1 | – | 38.5 | –
14 | O=C(Nc1cncc(-c2cc(-c3cccnc3)cs2)c1)C1CCCCC1 | – | 51 | –
15 | O=C(CN1CCCCC1)Nc1cncc(-c2cc(-c3cccnc3)cs2)c1 | – | 51.8 | –
16 | O=C(Nc1cncc(-c2cccs2)c1)C1CC1 | – | 0 | –
17 | O=C(Nc1cncc(-c2cc(-c3cccnc3)cs2)c1)C1CCC1 | 6.66 | 81 | –
18 | CC(C)n1cc(-c2csc(-c3cncc(NC(=O)C4CC4)c3)c2)cn1 | – | 0.7 | –
19 | CC(C)(C)OC(=O)N1CCC(C(=O)Nc2cncc(-c3cc(-c4cccnc4)cs3)c2)C1 (stereo not given) | – | 34.9 | –
20 | O=C(Nc1cncc(-c2cc(-c3cn[nH]c3)cs2)c1)C1CC1 | 6.86 | 58.1 | half-life at 0.3 µM [10]: 2.45 h
